These results are taken from ChEMBL document CHEMBL2163303, “The development of first Staphylococcus aureus SplB protease inhibitors: phosphonic analogues of glutamine” (Bioorg Med Chem Lett, 2012).

The term Ki denotes a dissociation constant, usually derived from enzyme kinetics or from competition with a known ligand. Read a high Ki as weaker binding.

The nature of experiment [1]: Inhibition of chymotrypsin using fluorogenic Suc-Ala-Ala-Pro-Phe-AMC as substrate by spectrofluorometry. The procedure, abridged:
(§1)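 Run in 0.1 M HEPES, 0.5 M NaCl, 0.03% Triton X-100, pH 7.5, 37 °C, with chymotrypsin at 3 nM or subtilisin at 5 nM. Enzyme added to Suc-Ala-Ala-Pro-Phe-AMC plus excess inhibitor, read at Ex 350/Em 460 nm. k_obs taken from progress curves; k2/Ki derived via a Km-corrected irreversible-inhibition model.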

Experiment [2] has as its target T1, Serine protease SplB (Staphylococcus aureus) (UniProt Q53781).
T1 sequence (whole entry): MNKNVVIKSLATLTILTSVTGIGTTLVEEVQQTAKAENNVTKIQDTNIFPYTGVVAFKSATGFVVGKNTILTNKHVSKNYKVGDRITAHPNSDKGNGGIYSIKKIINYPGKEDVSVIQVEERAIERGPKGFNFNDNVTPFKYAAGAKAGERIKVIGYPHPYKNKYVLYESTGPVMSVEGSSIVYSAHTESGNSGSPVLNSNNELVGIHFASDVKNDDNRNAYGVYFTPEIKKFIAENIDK
The experiment is described as follows: Ratio of rate of irreversible step k2 to Ki for Staphylococcus aureus SplB using fluorogenic […] as substrate up to 200 uM by spectrofluorometry. The procedure, abridged: (§2)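 Enzyme added to substrate plus excess inhibitor in 0.1 M Tris-HCl, 0.01% Triton X-100, pH 7.6, 37 °C; SplB at 100 nM. Ac-Trp-Glu-Leu-Gln-ACC read at Ex 355/Em 460 nm. Pseudo-first-order k_obs taken from progress curves; k2/Ki fitted using substrate Km.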

The nature of experiment [3]: Ratio of rate of irreversible step k2 to Ki for subtilisin using fluorogenic Suc-Ala-Ala-Pro-Phe-AMC as substrate by spectrofluorometry. Summed up:
as §1

A short description of experiment [4]: Inhibition of subtilisin using fluorogenic Suc-Ala-Ala-Pro-Phe-AMC as substrate by spectrofluorometry. The procedure, abridged:
as §1

Experiment [5] addresses T1, Serine protease SplB (Staphylococcus aureus). The experiment can be described thus: Inhibition of Staphylococcus aureus SplB using fluorogenic […] as substrate up to 200 uM by spectrofluorometry. The procedure, abridged:
as §2

The target in the next experiment is T2, Serine protease SplB (Staphylococcus aureus, UniProt Q53781).
T2 sequence (Q53781 whole entry): T1 sequence (whole entry)
The experiment is described as follows: Inhibition of Staphylococcus aureus SplB using fluorogenic […] as substrate by spectrofluorometry. Summed up: as §2

A short description of experiment [6]: Ratio of rate of irreversible step k2 to Ki for chymotrypsin using fluorogenic Suc-Ala-Ala-Pro-Phe-AMC as substrate by spectrofluorometry. The procedure, abridged:
as §1

Molecules are shown by their SMILES. Calls of active or inactive are those of the source. The rule behind the calls is not given here. A value given as a limit tells only on which side of the number the result lay.

Turning to `COc1ccc(OP(=O)(Oc2ccc(OC)cc2)C(CCC(N)=O)NC(=O)C(CC(C)C)NC(=O)OCc2ccccc2)cc1` (mixture of isomers), the Ki in experiment [1] is over 200 µM; in experiment [4] it was 35 µM; at Serine protease SplB, over 200 µM. Besides, the Ratio in experiment [2] was under 10 M⁻¹ s⁻¹; in experiment [3], 57 M⁻¹ s⁻¹; in experiment [6], under 10 M⁻¹ s⁻¹. For the same compound, the inhibition entry in experiment [5] was “inactive”.
Consider `COc1ccc(OP(=O)(Oc2ccc(OC)cc2)C(CCC(N)=O)NC(=O)OCc2ccccc2)cc1` (racemic), for which the values for the Ki (in experiment [1]; in experiment [4]; on Serine protease SplB) were over 200 µM, 111 µM and over 200 µM, respectively. Also, the Ratio in experiment [2] is under 10 M⁻¹ s⁻¹; in experiment [3], 33 M⁻¹ s⁻¹; in experiment [6] it was under 10 M⁻¹ s⁻¹. Besides, in experiment [5], the inhibition result is “inactive”.
On to `CC(C)(C)c1ccc(OP(=O)(Oc2ccc(C(C)(C)C)cc2)C(CCC(N)=O)NC(=O)OCc2ccccc2)cc1` (racemic), for which the inhibition constant Ki (in experiment [1]; in experiment [4]; at Serine protease SplB) was over 200 µM throughout. The Ratio in experiment [2], in experiment [3] and in experiment [6] was under 10 M⁻¹ s⁻¹ in each case. Also, the inhibition entry in experiment [5] was “inactive”.
`CC(C)CC(NC(=O)OCc1ccccc1)C(=O)NC(CCC(N)=O)P(=O)(Oc1ccccc1)Oc1ccccc1` (mixture of isomers): the Ki (in experiment [1]; in experiment [4]; at Serine protease SplB) was over 200 µM throughout. Besides, the Ratio in experiment [2], in experiment [3] and in experiment [6] was under 10 M⁻¹ s⁻¹ in each case. The inhibition result in experiment [5] is “inactive”.
As for `NC(=O)CCC(NC(=O)OCc1ccccc1)P(=O)(Oc1ccccc1)Oc1ccccc1` (racemic), the Ki (in experiment [1]; in experiment [4]; on Serine protease SplB) was over 200 µM throughout. The Ratio in experiment [2], in experiment [3] and in experiment [6] was under 10 M⁻¹ s⁻¹ each time. Also, in experiment [5], the inhibition entry is “inactive”.
Turning to `CCc1ccc(OP(=O)(Oc2ccc(CC)cc2)C(CCC(N)=O)NC(=O)C(CC(C)C)NC(=O)OCc2ccccc2)cc1` (mixture of isomers), the Ki (in experiment [1]; in experiment [4]; on Serine protease SplB) was over 200 µM each time. Also, the Ratio in experiment [2], in experiment [3] and in experiment [6] was under 10 M⁻¹ s⁻¹ each time. Further, in experiment [5], the inhibition result is “inactive”.
In the case of `CCc1ccc(OP(=O)(Oc2ccc(CC)cc2)C(CCC(N)=O)NC(=O)OCc2ccccc2)cc1` (racemic), the Ki (in experiment [1]; in experiment [4]; at Serine protease SplB) was over 200 µM each time. The Ratio in experiment [2], in experiment [3] and in experiment [6] was under 10 M⁻¹ s⁻¹ each time. The inhibition result in experiment [5] is “inactive”.
For `CC(C)CC(NC(=O)OCc1ccccc1)C(=O)NC(CCC(N)=O)P(=O)(Oc1ccc(C(C)(C)C)cc1)Oc1ccc(C(C)(C)C)cc1` (racemic), the Ki (in experiment [1]; in experiment [4]; at Serine protease SplB) was over 200 µM in each case. In addition, the Ratio in experiment [2], in experiment [3] and in experiment [6] was under 10 M⁻¹ s⁻¹ throughout. Besides, the inhibition result in experiment [5] was “inactive”.
